Values belong to the molecule of their own block, whether it stands above or below them.
How the values were obtained:
[1] = system: EGFR kinases; details: cited from earlier work
[2] = system: healthy participants; experiment: Safety assessment; type: in vivo, human; details: for Dizziness / Dysmenorrhoea / Headache / Myalgia / Nausea / Oral herpes / Rash / Tension headache / Throat irritation / Upper respiratory tract infection: all branebrutinib doses
[3] = Plasma pharmacokinetics by validated LC–MS/MS; type: in vivo, human; details: for AUC(0-inf) / Cmax / half-life / Tmax / Vd/F: human, plasma; for AUC(0-inf): GM AUCinf; for Cmax: GM Cmax; for Tmax: Median Tmax
[4] = molecular target: Bruton's tyrosine kinase (BTK) (Homo sapiens, UniProt Q06187); experiment: BTK occupancy in blood by immunocapture LC–MS/MS; type: in vivo; details: for Time at which BTK occupancy reached steady state: MAD
Procedure, shortened: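 Healthy volunteers in SAD and MAD parts (MAD doses 0.3–10 mg). Whole blood in ACD-A was lysed at once in buffer with protease inhibitor and a Cys481-reactive quencher, shaken 1 h at room temperature, and stored ≤−70°C. Anti-BTK bead immunocapture, on-bead trypsin digest, and LC–MS/MS of drug- or quencher-bound Cys481 peptide (residues 467–487). Occupancy = DB/(DB+QB)×100, and total BTK was also derived.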

[5] = system: peripheral blood B‐cell populations; experiment: Peripheral blood B-cell subsets; type: in vivo, human; details: MAD part
Procedure, shortened: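 Double-blind, placebo-controlled multiple-ascending-dose part in healthy adults aged 18–55 y (BMI 18–32 kg m−2), randomised 3:1 to test compound or placebo. Oral dosing once daily for 14 days at 0.3, 1, 3 or 10 mg, with 14 days of post-dosing follow-up. Peripheral blood B-cell subsets measured and summarised with descriptive statistics.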

[6] = system: serum immunoglobulin levels; experiment: Serum immunoglobulins; type: in vivo, human; details: both parts (SAD and MAD)
Procedure, shortened: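 Healthy adults aged 18–55 y, randomised 3:1 to test compound or placebo, double-blind. Single-ascending-dose part: one oral dose of 0.3, 1, 3, 10 or 30 mg (n = 6 each; placebo n = 10). Multiple-ascending-dose part: oral dosing daily for 14 days at 0.3–10 mg. Serum immunoglobulins measured in both parts and summarised descriptively.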

[7] = system: BTK; details: cited from earlier work
[8] = system: murine models of collagen‐ and collagen antibody–induced arthritis; details: administered orally once daily (QD); both arthritis models; cited from earlier work
[9] = preclinical studies; cited from earlier work
[10] = oral, 0.3 mg, JMAD part (day 14), 0.3 mg QD, n = 6
[11] = oral, 0.3 mg, MAD part (day 14), 0.3 mg QD, n = 6
[12] = oral, 1 mg, MAD part (day 14), 1 mg QD, n = 6
[13] = oral, 1 mg, SAD part (day 1), 1 mg, n = 6
[14] = oral, 3 mg, JMAD part (day 14), 3 mg QD, n = 6
[15] = oral, 3 mg, MAD part (day 14), 3 mg QD, n = 6
[16] = oral, 3 mg, SAD part (day 1), 3 mg, n = 6
[17] = oral, 10 mg, JMAD part (day 14), 10 mg QD, n = 6
[18] = oral, 10 mg, MAD part (day 14), 10 mg QD, n = 5
[19] = oral, 10 mg, SAD part (day 1), 10 mg, n = 6
[20] = oral, 30 mg, SAD part (day 1), 30 mg, n = 6

Chain of Bruton's tyrosine kinase (BTK) (Q06187 whole entry, the tested form may be a part): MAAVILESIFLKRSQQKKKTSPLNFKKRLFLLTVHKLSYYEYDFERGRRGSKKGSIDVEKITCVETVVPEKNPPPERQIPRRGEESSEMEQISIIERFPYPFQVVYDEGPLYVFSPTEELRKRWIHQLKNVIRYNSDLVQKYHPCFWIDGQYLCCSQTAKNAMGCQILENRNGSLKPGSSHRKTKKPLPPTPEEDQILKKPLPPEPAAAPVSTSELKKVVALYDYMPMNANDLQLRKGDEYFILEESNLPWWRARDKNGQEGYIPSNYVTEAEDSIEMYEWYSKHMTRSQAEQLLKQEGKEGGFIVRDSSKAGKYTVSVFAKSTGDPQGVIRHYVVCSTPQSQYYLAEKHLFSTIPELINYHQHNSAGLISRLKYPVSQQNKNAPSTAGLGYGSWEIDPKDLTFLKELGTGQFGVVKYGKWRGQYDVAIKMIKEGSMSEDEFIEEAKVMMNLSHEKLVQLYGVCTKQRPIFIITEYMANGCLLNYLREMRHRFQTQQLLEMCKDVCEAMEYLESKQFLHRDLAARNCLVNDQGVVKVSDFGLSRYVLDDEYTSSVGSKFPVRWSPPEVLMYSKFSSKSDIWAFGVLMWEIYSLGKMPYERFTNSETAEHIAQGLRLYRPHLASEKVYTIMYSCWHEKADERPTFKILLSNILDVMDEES

Structure (SMILES): C=CC(=O)N1CCC[C@@H](n2nc(-c3ccc(Oc4ccccc4)cc3)c3c(N)ncnc32)C1 [ibrutinib, reference compound]
Inhibition of the EGFR family of kinases [1]: potent irreversible inhibitor

GM CLT/F (apparent total body clearance) ([3]; JMAD part (day 14), 0.3 mg QD, n = 5): 94.0 (n = 5) L/hr | GM CLT/F (apparent total body clearance) ([3]; JMAD part (day 14), 3 mg QD, n = 6): 109 (n = 6) L/hr | GM CLT/F (apparent total body clearance) ([3]; JMAD part (day 14), 10 mg QD, n = 6): 72.2 (n = 6) L/hr | GM CLT/F (apparent total body clearance) ([3]; MAD part (day 14), 0.3 mg QD, n = 5): 81.3 (n = 5) L/hr | GM CLT/F (apparent total body clearance) ([3]; MAD part (day 14), 1 mg QD, n = 6): 95.5 (n = 6) L/hr | GM CLT/F (apparent total body clearance) ([3]; MAD part (day 14), 3 mg QD, n = 6): 98.1 (n = 6) L/hr | GM CLT/F (apparent total body clearance) ([3]; MAD part (day 14), 10 mg QD, n = 5): 99.5 (n = 5) L/hr | Accumulation following administration of multiple doses ([3]; MAD, QD 14 days): No accumulation | GM CLT/F (apparent total body clearance) ([3]; SAD part (day 1), 0.3 mg single oral dose, n = 6): 126 L/h | GM CLT/F (apparent total body clearance) ([3]; SAD part (day 1), 1 mg, n = 6): 124 L/h | GM CLT/F (apparent total body clearance) ([3]; SAD part (day 1), 3 mg, n = 6): 122 L/h | GM CLT/F (apparent total body clearance) ([3]; SAD part (day 1), 10 mg, n = 6): 99.6 L/h | GM CLT/F (apparent total body clearance) ([3]; SAD part (day 1), 30 mg, n = 6): 106 L/h | Time to drop to undetectable plasma levels ([3]; after single or multiple doses): ≤ 24 h | AUC(0-inf) ([3]; oral, 0.3 mg, JMAD part (day 14), 0.3 mg QD, n = 5): 3.2 ng·h/mL | AUC(0-inf) ([3]; oral, 0.3 mg, MAD part (day 14), 0.3 mg QD, n = 5): 3.7 ng·h/mL | Cmax [3, 10]: 2 ng/mL | Cmax [3, 11]: 2.2 ng/mL | half-life ([3]; oral, 0.3 mg, Mean t1/2, JMAD part (day 14), 0.3 mg QD, n = 5): 54.6 min | half-life ([3]; oral, 0.3 mg, Mean t1/2, MAD part (day 14), 0.3 mg QD, n = 5): 78 min | Tmax [3, 10]: 30 min | Tmax [3, 11]: 60 min | Vd/F ([3]; oral, 1 mg): 255 L | AUC(0-inf) [3, 12]: 10.5 ng·h/mL | AUC(0-inf) [3, 13]: 8.1 ng·h/mL | Cmax [3, 12]: 5.9 ng/mL | Cmax [3, 13]: 4.6 ng/mL | half-life ([3]; oral, 1 mg, Mean t1/2, MAD part (day 14), 1 mg QD, n = 6): 99.6 min | half-life ([3]; oral, 1 mg, Mean t1/2, SAD part (day 1), 1 mg, n = 6): 95.4 min | Tmax [3, 12]: 30 min | Tmax [3, 13]: 30 min | Vd/F ([3]; oral, 3 mg): 304 L | AUC(0-inf) [3, 14]: 27.4 ng·h/mL | AUC(0-inf) [3, 15]: 30.6 ng·h/mL | AUC(0-inf) [3, 16]: 24.5 ng·h/mL | Cmax [3, 14]: 16.3 ng/mL | Cmax [3, 15]: 17.8 ng/mL | Cmax [3, 16]: 14.2 ng/mL | half-life ([3]; oral, 3 mg, Mean t1/2, JMAD part (day 14), 3 mg QD, n = 6): 90.6 min | half-life ([3]; oral, 3 mg, Mean t1/2, MAD part (day 14), 3 mg QD, n = 6): 98.4 min | half-life ([3]; oral, 3 mg, Mean t1/2, SAD part (day 1), 3 mg, n = 6): 104 min | Tmax [3, 14]: 30 min | Tmax [3, 15]: 30 min | Tmax [3, 16]: 48 min | Vd/F ([3]; oral, 10 mg): 221 L | AUC(0-inf) [3, 17]: 139 ng·h/mL | AUC(0-inf) [3, 18]: 101 ng·h/mL | AUC(0-inf) [3, 19]: 100 ng·h/mL | Cmax [3, 17]: 97.2 ng/mL | Cmax [3, 18]: 60.5 ng/mL | Cmax [3, 19]: 66.6 ng/mL | half-life ([3]; oral, 10 mg, Mean t1/2, JMAD part (day 14), 10 mg QD, n = 6): 102 min | half-life ([3]; oral, 10 mg, Mean t1/2, MAD part (day 14), 10 mg QD, n = 5): 104 min | half-life ([3]; oral, 10 mg, Mean t1/2, SAD part (day 1), 10 mg, n = 6): 93.6 min | Tmax [3, 17]: 30 min | Tmax [3, 18]: 30 min | Tmax [3, 19]: 30 min | Vd/F ([3]; oral, 30 mg): 245 L | AUC(0-inf) [3, 20]: 282 ng·h/mL | Cmax [3, 20]: 179 ng/mL | half-life ([3]; oral, 30 mg, Mean t1/2, SAD part (day 1), 30 mg, n = 6): 97.8 min | Tmax [3, 20]: 30 min | Vd/F ([3]; po, 0.3 mg): 216 L | Trough observed concentrations ([3]; multiple doses, LLOQ 0.100 ng mL^−1): below the LLOQ | Systemic exposure vs dose ([3]; single or multiple doses): dose‐proportional | Time at which BTK occupancy reached steady state ([4]; 0.3‐mg dose group): 14 days | Time at which BTK occupancy reached steady state ([4]; 10‐mg dose group): 1 days | Doses projected to be efficacious (BTK occupancy >90% at steady state) ([4]; at steady state, QD): ≥ 1 mg
Structure (SMILES): CC#CC(=O)N[C@H]1CCCN(c2c(F)cc(C(N)=O)c3[nH]c(C)c(C)c23)C1 [Branebrutinib]
Dizziness ([2]; JMAD part, n = 18): 0 (0.0) n (%) | Dysmenorrhoea ([2]; JMAD part, n = 18): 2 (11.1) n (%) | Headache ([2]; JMAD part, n = 18): 1 (5.6) n (%) | Myalgia ([2]; JMAD part, n = 18): 0 (0.0) n (%) | Nausea ([2]; JMAD part, n = 18): 0 (0.0) n (%) | Oral herpes ([2]; JMAD part, n = 18): 0 (0.0) n (%) | Rash ([2]; JMAD part, n = 18): 0 (0.0) n (%) | Tension headache ([2]; JMAD part, n = 18): 0 (0.0) n (%) | Throat irritation ([2]; JMAD part, n = 18): 0 (0.0) n (%) | Upper respiratory tract infection ([2]; JMAD part, n = 18): 0 (0.0) n (%) | Serious AE (psychosis) leading to study discontinuation, number ([2]; MAD part, 10‐mg cohort, Day 10, considered not related to study drug): 1 | Any AE ([2]; MAD part, QD 14 days, all branebrutinib doses 0.3-10 mg, n = 24): 17 (70.8) n (%) | Dizziness ([2]; MAD part, n = 24): 0 (0.0) n (%) | Dysmenorrhoea ([2]; MAD part, n = 24): 0 (0.0) n (%) | Headache ([2]; MAD part, n = 24): 8 (33.3) n (%) | Myalgia ([2]; MAD part, n = 24): 0 (0.0) n (%) | Nausea ([2]; MAD part, n = 24): 2 (8.3) n (%) | Oral herpes ([2]; MAD part, n = 24): 3 (12.5) n (%) | Rash ([2]; MAD part, n = 24): 0 (0.0) n (%) | Tension headache ([2]; MAD part, n = 24): 2 (8.3) n (%) | Throat irritation ([2]; MAD part, n = 24): 0 (0.0) n (%) | Upper respiratory tract infection ([2]; MAD part, n = 24): 4 (16.7) n (%) | Dizziness ([2]; SAD part, n = 30): 3 (10.0) n (%) | Dysmenorrhoea ([2]; SAD part, n = 30): 2 (6.7) n (%) | Headache ([2]; SAD part, n = 30): 4 (13.3) n (%) | Myalgia ([2]; SAD part, n = 30): 2 (6.7) n (%) | Nausea ([2]; SAD part, n = 30): 2 (6.7) n (%) | Oral herpes ([2]; SAD part, n = 30): 1 (3.3) n (%) | Rash ([2]; SAD part, n = 30): 2 (6.7) n (%) | Tension headache ([2]; SAD part, n = 30): 0 (0.0) n (%) | Throat irritation ([2]; SAD part, n = 30): 2 (6.7) n (%) | Upper respiratory tract infection ([2]; SAD part, n = 30): 3 (10.0) n (%) | Any AE ([2]; SAD part, single dose, all branebrutinib doses 0.3-30 mg, n = 30): 18 (60.0) n (%) | Dose‐related trend in AEs ([2]; across both parts of the trial): no dose‐related trend | Tolerability ([2]; single or multiple doses in healthy participants): well tolerated | Effect on peripheral blood B‐cell populations [5]: no obvious effect | Effect on serum immunoglobulin levels [6]: no obvious effect | Selectivity for BTK over 4 related Tec family kinases [7]: < 5000 fold | Selectivity for BTK over 240 other kinases [7]: > 5000 fold | Doses at which maximal efficacy was observed [8]: ≥ 0.5 mg/kg | Brain penetration [9]: < 5 % of plasma concentration | Activity against EGFR kinases ([1]; in vitro assessment): lacks activity

Source: article PMC7444767 (British Journal of Clinical Pharmacology, 2020)
